Test results from ChEMBL document CHEMBL5055621, “Synthesis and Characterization of the Novel Rodent-Active and CNS-Penetrant P2X7 Receptor Antagonist Lu AF27139” (J Med Chem, 2021).

Columns and labels:
P2X purinoceptor 7 [1] = molecular target: T1, P2X purinoceptor 7 (Homo sapiens, UniProt Q99572); assay: Antagonist activity at human P2X7 receptor expressed in HEK293 cells assessed as inhibition of BzATP-induced calcium-flux measured after 60 mins by FLIPR analysis; format: cell-based
T1 sequence (Q99572 whole entry): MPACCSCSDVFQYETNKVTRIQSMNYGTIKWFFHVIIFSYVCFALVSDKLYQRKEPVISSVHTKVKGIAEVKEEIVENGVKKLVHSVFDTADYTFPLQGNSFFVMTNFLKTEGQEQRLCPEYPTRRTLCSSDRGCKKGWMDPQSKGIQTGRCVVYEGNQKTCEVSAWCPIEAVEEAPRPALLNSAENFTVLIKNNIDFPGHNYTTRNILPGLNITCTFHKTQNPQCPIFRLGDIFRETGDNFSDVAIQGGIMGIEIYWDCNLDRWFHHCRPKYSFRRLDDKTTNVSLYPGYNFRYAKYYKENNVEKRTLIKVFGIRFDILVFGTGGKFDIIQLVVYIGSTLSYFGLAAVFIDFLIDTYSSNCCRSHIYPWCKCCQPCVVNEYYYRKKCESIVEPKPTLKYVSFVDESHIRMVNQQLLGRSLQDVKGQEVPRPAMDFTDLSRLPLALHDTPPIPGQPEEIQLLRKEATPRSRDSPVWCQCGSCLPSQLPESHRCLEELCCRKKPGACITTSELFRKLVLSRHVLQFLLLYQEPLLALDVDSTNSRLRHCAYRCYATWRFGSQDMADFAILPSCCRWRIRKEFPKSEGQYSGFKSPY

P2X purinoceptor 7 [2] = molecular target: T2, P2X purinoceptor 7 (Mus musculus, UniProt Q9Z1M0); assay: Antagonist activity at mouse P2X7 receptor expressed in HEK293 cells assessed as inhibition of BzATP-induced calcium-flux measured after 60 mins by FLIPR analysis; format: cell-based
T2 sequence (Q9Z1M0 whole entry): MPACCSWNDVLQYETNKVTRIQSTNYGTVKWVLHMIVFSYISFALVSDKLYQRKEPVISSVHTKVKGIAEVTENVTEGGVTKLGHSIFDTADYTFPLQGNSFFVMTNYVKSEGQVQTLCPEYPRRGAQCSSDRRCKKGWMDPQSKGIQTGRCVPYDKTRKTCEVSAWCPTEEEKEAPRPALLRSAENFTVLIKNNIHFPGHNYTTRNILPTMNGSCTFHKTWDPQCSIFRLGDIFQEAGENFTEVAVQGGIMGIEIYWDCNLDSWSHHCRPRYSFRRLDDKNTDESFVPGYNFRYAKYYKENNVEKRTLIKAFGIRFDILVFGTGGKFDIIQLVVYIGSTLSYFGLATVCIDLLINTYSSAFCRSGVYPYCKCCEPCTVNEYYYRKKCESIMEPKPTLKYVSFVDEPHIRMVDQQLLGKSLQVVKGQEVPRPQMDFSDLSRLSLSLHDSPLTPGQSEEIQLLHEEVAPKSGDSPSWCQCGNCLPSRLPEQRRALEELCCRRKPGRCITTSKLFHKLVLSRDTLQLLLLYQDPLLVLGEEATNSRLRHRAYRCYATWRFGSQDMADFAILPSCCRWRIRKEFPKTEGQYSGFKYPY
Method in brief: (§1)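 Stable rat or mouse P2X7 HEK293 cells in HBSS/20 mM HEPES/2.5 mM probenecid/0.05% BSA, pH 7.4, were loaded with Fluo-4 NW (37 °C 30 min, RT 30 min). After 30 min at RT, calcium fluorescence was read by FLIPR; n ≥ 3.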

P2X purinoceptor 7 [3] = molecular target: T1, P2X purinoceptor 7; assay: Displacement of [3H]-A-804598 from human P2X7 receptor expressed in HEK293 cell membrane by in vitro binding assay; format: cell membranes
[4] = Apparent permeability across apical to basolateral side in MDCK-MDR1 cells by LC-MS/MS analysis; details: dog
[5] = Efflux ratio of permeability across basolateral to apical side over apical to basolateral side in MDCK2-MDR1 cells; format: ADME, cell-based, Canis lupus familiaris; details: dog, MDCK-MDR1
Method in brief: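 MDR1-MDCK monolayers; permeability measured in both A-to-B and B-to-A directions, in triplicate. Efflux ratio taken as B:A over A:B permeation.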

in vitro [6] = details: rat, liver microsomes
P2X purinoceptor 7 [7] = molecular target: T3, P2X purinoceptor 7 (Rattus norvegicus, UniProt Q64663); assay: Antagonist activity at rat P2X7 receptor expressed in HEK293 cells assessed as inhibition of BzATP-induced calcium-flux measured after 60 mins by FLIPR analysis; format: cell-based; method in brief: as §1
T3 sequence (Q64663 whole entry): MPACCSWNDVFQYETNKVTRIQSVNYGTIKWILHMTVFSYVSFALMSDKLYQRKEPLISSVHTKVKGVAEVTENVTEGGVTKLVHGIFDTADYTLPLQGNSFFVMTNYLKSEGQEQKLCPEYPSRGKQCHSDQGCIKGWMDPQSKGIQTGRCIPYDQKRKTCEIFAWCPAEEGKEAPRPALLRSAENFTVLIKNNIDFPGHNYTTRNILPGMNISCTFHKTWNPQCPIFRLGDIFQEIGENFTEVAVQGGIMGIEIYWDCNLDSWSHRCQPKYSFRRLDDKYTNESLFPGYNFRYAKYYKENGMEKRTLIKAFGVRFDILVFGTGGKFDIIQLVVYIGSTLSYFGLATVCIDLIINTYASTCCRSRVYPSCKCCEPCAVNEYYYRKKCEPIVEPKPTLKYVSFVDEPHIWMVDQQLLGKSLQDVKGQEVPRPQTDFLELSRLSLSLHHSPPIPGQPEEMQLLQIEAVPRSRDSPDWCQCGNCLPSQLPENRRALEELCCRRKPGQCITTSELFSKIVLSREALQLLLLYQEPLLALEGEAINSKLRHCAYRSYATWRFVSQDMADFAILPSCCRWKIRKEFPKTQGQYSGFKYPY

THP-1 = assay: Antiinflammatory activity against human THP-1 cells assessed as reduction in LPS and BzATP-induced IL-1beta release measured after 50 mins by microplate reader; format: functional, cell-based; details: THP-1, 50 min
Method in brief: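 THP-1 cells were differentiated with IFN-γ 10 ng/mL for 48 h and primed with LPS (100 ng/mL final) for 3.5 h at 10k cells/well. Compound was added for 20 min, then BzATP (1 mM final) for 30 min at 37 °C. Supernatant IL-1β was read by human AlphaLISA.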

P2X purinoceptor 7 [8] = molecular target: T3, P2X purinoceptor 7; assay: Displacement of [3H]-A-804598 from rat P2X7 receptor expressed in HEK293 cell membrane by in vitro binding assay; format: cell membranes
P2X purinoceptor 7 [9] = molecular target: T2, P2X purinoceptor 7; assay: Displacement of [3H]-A-804598 from mouse P2X7 receptor expressed in HEK293 cell membrane by in vitro binding assay; format: cell membranes
in vitro [10] = details: human, liver microsomes

SMILES | IC50 (P2X purinoceptor 7 [1]) [nM] | IC50 (P2X purinoceptor 7 [2]) [nM] | Ki (P2X purinoceptor 7 [3]) [nM] | Papp A:B [4] [×10⁻⁶ cm/s] | efflux ratio [5] | CLint scaled at 1 h, 1 µM (in vitro [6]) [mL/min/kg] | IC50 (P2X purinoceptor 7 [7]) [nM] | IC50 (THP-1) [nM] | Ki (P2X purinoceptor 7 [8]) [nM] | Ki (P2X purinoceptor 7 [9]) [nM] | CLint scaled at 1 h, 1 µM (in vitro [10]) [mL/min/kg]
COc1ccc(CC(=O)NC(N/C(=N/C#N)Nc2cccc3ncccc23)C(C)(C)C)cc1OC (stereo not given) | 81 | 250 | 130 | 0.2 |  |  |  |  |  |  | 
CN1CCc2c(cccc2C(=O)NCC2(N3CCN(c4ccccc4)CC3)CCCCC2)C1 |  |  |  | 0.25 | 1.1 | 200 |  |  |  |  | 
FC(F)(F)c1cccc(-c2nnnn2Cc2cccnc2)c1Cl | 57 | 300 | 7.4 | 40 | 0.77 | 417 | 71 | 140 | 16 | 48 | 75
O=C(Cc1cccc(C(F)(F)F)c1Cl)NC1COc2ncccc21 (stereo not given) | 5.5 | 320 | 5.6 | 25 | 0.83 | 85 | 260 | 27 |  | 100 | 26.7
O=C(NCC1CCCCCC1)c1cn(CCO)c2ccccc12 | 72 | 240 |  | 5.9 | 0.7 | 533 | 1500 |  |  |  | 883
COC[C@H](O)Cn1c(=O)cnn(-c2ccc(Cl)c(C(=O)NCC3(O)CCCCCC3)c2)c1=O [CE-224535] | 0.76 | 660 |  | 0.6 |  |  | 470 |  |  |  | 
O=C(NC[C@@H](c1ccc(Cl)cc1)N1CCOCC1)c1sc(-c2ncccn2)nc1C(F)(F)F |  |  |  |  |  |  | 95 |  |  |  | 
Clc1cccc(-c2nnnn2Cc2cccnc2)c1Cl | 2100 | 2900 | 68 |  |  | 767 | 910 |  | 200 |  | 16.7
O=C(NCC12CC3CC(CC(C3)C1)C2)c1cc(CCCNCCCO)ccc1Cl [AZD9056] | 3.5 | 1700 | 15 | 0.7 | 17 | 43.3 | 4.4 |  | 130 |  | 20
O=C(NCC1(O)CCC(F)(F)CC1)c1cc(-c2ncc(F)cn2)ccc1Cl |  | > 10000 |  | 18 |  | 53.3 | 5500 |  | 4800 |  | 7.83
C[C@H](N/C(=N/C#N)Nc1cccc2ncccc12)c1ccccc1 |  |  |  | 9.3 |  | 71.7 | 6.1 | 15 | 3.9 |  | 23.3
CN1C(=O)CC[C@H]1C(=O)NCc1cccc(C(F)(F)F)c1Cl [GSK1482160] | 20 | 2300 | 5.7 | 20 | 0.72 | 16.7 | 1900 |  | 510 |  | 5
O=C(NCC1(N2CCN(c3ccccc3)CC2)CCOCC1)c1cccnc1Sc1ccccc1 | 35 | 0.65 |  | 11 | 1.1 | 433 | 4.7 |  | 98 |  | 283
